In ChEMBL document CHEMBL3612040, “Discovery of Selective Small Molecule Inhibitors of Monoacylglycerol Acyltransferase 3” (J Med Chem, 2015):
Active and inactive are the calls of the source. No cut-off for these calls is given here.

Legend:
[1] = Lipophilicity, logD of the compound at pH 7.4; type: physicochemical; conditions: buffer
Procedure, shortened: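 Shake-flask octanol:water partition at pH 7.4, with MS analysis of samples.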

[2] = Intrinsic clearance in human liver microsomes; type: ADME; conditions: read-out: CLH
[3] = Apparent permeability in RRCK cells; type: ADME, cell-based, Canis lupus familiaris, MDCKII-LE; conditions: dog, MDCK
[4] = biological target: T1, Diacylglycerol O-acyltransferase 1 (Homo sapiens, UniProt O75907); assay: Inhibition of DGAT1 (unknown origin) assessed as effect on incorporation of [1-14C]decanoyl moiety into TG using [1-14C]decanoyl-CoA and 1,2-didecanoyl-sn-glycerol as substrates
T1 sequence (O75907 whole entry): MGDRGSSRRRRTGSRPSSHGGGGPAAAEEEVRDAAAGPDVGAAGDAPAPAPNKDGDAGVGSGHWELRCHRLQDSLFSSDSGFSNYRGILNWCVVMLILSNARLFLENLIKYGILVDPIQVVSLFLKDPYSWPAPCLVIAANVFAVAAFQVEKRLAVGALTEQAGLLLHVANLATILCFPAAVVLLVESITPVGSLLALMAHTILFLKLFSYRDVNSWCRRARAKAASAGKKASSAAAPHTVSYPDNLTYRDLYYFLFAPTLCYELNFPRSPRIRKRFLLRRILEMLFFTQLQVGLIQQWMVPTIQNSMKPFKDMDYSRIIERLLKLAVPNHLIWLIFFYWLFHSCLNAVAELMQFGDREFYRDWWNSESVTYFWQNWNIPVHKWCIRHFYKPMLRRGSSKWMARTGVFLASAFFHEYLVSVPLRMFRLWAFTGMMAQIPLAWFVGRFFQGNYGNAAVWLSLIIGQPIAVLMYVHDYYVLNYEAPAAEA

[5] = biological target: T2, Diacylglycerol O-acyltransferase 2 (Homo sapiens, UniProt Q96PD7); assay: Inhibition of DGAT2 (unknown origin) using [1-14C]decanoyl-CoA and didecanoyl-sn-glycerol substrates incubated for 40 mins
T2 sequence (Q96PD7 whole entry): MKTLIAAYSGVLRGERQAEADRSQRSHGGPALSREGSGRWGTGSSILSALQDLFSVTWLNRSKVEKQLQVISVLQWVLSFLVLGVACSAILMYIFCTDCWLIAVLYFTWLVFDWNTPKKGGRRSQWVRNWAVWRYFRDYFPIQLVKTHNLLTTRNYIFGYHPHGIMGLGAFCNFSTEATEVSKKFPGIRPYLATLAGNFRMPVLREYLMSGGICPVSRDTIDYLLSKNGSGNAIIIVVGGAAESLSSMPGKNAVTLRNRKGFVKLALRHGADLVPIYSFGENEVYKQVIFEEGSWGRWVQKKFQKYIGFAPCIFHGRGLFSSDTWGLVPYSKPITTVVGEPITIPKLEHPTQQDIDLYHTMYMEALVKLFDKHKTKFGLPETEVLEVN
Procedure, shortened: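 DGAT2 membrane fraction (0.01 mg/mL) in 100 mM Hepes-NaOH pH 7.4, 20 mM MgCl2, 200 nM MAFP. Compound first held 20 min with 0.04% fatty-acid-free BSA, then preincubated 120 min at RT with enzyme. Started with 30 µM [1-14C]decanoyl-CoA and 125 µM 1,2-didecanoyl-sn-glycerol; ran 40 min at RT, acid-stopped. Labelled TAG read by scintillation after phase partitioning.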

CYP2C8 = biological target: T3, CYP2C8 (Homo sapiens, UniProt P10632); assay: Inhibition of CYP2C8 (unknown origin) at 3 uM; type: ADME
T3 sequence (P10632 whole entry): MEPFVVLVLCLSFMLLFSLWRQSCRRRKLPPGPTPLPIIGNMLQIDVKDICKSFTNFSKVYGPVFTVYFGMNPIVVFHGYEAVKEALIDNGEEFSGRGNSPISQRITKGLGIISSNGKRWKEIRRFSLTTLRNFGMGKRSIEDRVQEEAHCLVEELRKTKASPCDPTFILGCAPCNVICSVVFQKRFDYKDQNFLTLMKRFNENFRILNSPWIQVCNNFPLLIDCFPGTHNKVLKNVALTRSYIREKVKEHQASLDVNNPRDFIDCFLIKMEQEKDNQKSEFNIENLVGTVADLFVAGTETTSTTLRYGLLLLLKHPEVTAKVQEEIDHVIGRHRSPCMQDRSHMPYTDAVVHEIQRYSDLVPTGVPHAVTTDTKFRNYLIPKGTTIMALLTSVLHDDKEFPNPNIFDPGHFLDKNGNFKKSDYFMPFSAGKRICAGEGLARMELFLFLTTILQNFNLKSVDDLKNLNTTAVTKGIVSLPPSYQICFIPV

CYP2C9 = CYP2C9 (Homo sapiens, UniProt P11712); assay: Inhibition of CYP2C9 (unknown origin) at 3 uM; type: ADME
CYP2C9, sequence (P11712 whole entry): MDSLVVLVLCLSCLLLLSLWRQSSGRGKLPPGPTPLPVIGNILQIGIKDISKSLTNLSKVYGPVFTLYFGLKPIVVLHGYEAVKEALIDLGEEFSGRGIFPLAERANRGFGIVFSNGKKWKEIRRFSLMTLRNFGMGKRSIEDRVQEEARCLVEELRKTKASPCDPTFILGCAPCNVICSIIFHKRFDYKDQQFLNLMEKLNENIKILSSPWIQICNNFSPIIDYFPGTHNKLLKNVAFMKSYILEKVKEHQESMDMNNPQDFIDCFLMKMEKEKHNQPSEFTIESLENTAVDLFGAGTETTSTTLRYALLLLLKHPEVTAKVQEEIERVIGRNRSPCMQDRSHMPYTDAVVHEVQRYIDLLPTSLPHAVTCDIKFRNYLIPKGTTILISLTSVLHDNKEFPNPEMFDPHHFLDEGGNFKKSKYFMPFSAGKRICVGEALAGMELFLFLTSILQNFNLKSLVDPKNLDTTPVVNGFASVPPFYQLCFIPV

[6] = Systemic clearance in mouse at 1 mg/kg, iv; type: ADME, organism-based; conditions: in vivo
Procedure, shortened: (§1)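 Single 1 mg/kg intravenous dose in mice; systemic clearance, volume of distribution and effective half-life derived from plasma pharmacokinetics.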

[7] = Volume of distribution in mouse at 1 mg/kg, iv; type: ADME, organism-based; conditions: in vivo; procedure, shortened: as §1
[8] = Half life in mouse at 1 mg/kg, iv; type: ADME, organism-based; conditions: in vivo; procedure, shortened: as §1
[9] = Oral bioavailability in mouse at 5 mg/kg; type: ADME, organism-based; conditions: in vivo
[10] = Cmax in mouse at 5 mg/kg, po; type: ADME, organism-based; set-up: dose 5 mg/kg, route oral; conditions: in vivo
[11] = AUClast in mouse at 5 mg/kg, po; type: ADME, organism-based; set-up: dose 5 mg/kg, route oral, time 0 - last; conditions: in vivo
Mus musculus [12] = assay: (§2) In-vivo inhibition of MGAT3-mediated TAG synthesis in human MGAT3 transgenic mouse assessed as reduction in incorporation of glycerol-d8 in to triolein expressed as atom percent excess at 200 mg/kg, po dosed 1 hr before of 100 mg/kg, iv glycerol-d8 and measured 30 mins post glycerol-d8 dosing by LC-MS method; type: functional, organism-based
Procedure, shortened: (§3)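 Fed mice (wild type or human MOGAT3 transgenic), studied 8 AM–12 PM. Oral dosing in 0.5% methyl cellulose in saline, alone or with DGAT1 inhibitor (30 mg/kg) and DGAT2 inhibitor (10 mg/kg). After 1 h, 100 mg/kg uniformly labelled D8-glycerol (10 mg/mL in saline) given by tail vein. EDTA plasma taken 30 min later; D5-glycerol enrichment in triolein (18:1/18:1/18:1) measured by LC/MS, reported as mean atom percent excess ± SE.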

Mus musculus [13] = assay: Effect on incorporation of glycerol-d8 into triolein in wild type mouse by measuring atom percent excess at 200 mg/kg, po dosed 1 hr before of 100 mg/kg, iv glycerol-d8 and measured 30 mins post glycerol-d8 dosing and co-treated with 30 mg/kg for DGAT1 inhibitor-12 and 10 mg/kg for DGAT2 inhibitor-13 by LC-MS method; type: functional, organism-based
Procedure, shortened: (§4)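 Fed mice (wild type or human MOGAT3 transgenic) were studied between 8 AM and 12 PM. Inhibitors were given orally in 0.5% methyl cellulose in saline. After 1 h, D8-glycerol (10 mg/mL in saline) was injected into the tail vein. Blood was taken into EDTA 30 min later and plasma lipids extracted. D5-glycerol in triolein (18:1/18:1/18:1) was measured by LC/MS as atom percent excess, mean ± SE.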

Mus musculus [14] = assay: as §2, with “dosing and co-treated with 30 mg/kg for DGAT1 inhibitor-12 and 10 mg/kg for DGAT2 inhibitor-13” for “dosing”; type: functional, organism-based; procedure, shortened: as §4
[15] = Genotoxicity in micronucleus (unknown origin) by micronucleus assay
Mus musculus [16] = assay: Effect on incorporation of glycerol-d8 into triolein in wild type mouse by measuring atom percent excess at 200 mg/kg, po dosed 1 hr before of 100 mg/kg, iv glycerol-d8 and measured 30 mins post glycerol-d8 dosing by LC-MS method; type: functional, organism-based; procedure, shortened: as §3
[17] = biological target: T4, Peroxisome proliferator-activated receptor gamma (Homo sapiens, UniProt P37231); assay: Inhibition of PPARgamma (unknown origin)
T4 sequence (P37231 whole entry): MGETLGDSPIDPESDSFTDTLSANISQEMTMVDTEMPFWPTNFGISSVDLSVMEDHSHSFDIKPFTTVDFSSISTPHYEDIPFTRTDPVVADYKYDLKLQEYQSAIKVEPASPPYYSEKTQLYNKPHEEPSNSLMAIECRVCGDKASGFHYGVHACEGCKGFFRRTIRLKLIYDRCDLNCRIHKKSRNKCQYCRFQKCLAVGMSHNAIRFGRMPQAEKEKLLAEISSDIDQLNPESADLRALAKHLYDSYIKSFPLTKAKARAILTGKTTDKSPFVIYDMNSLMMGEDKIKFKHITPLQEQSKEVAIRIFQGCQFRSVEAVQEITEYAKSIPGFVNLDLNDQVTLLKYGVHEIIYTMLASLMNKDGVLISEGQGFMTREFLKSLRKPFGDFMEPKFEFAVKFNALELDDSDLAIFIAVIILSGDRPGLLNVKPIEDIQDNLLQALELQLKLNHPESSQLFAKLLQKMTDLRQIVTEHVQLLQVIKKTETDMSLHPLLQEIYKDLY

[18] = biological target: Voltage-gated inwardly rectifying potassium channel KCNH2 (Homo sapiens, UniProt Q12809); assay: Inhibition of human ERG
Voltage-gated inwardly rectifying potassium channel KCNH2, sequence (Q12809 whole entry): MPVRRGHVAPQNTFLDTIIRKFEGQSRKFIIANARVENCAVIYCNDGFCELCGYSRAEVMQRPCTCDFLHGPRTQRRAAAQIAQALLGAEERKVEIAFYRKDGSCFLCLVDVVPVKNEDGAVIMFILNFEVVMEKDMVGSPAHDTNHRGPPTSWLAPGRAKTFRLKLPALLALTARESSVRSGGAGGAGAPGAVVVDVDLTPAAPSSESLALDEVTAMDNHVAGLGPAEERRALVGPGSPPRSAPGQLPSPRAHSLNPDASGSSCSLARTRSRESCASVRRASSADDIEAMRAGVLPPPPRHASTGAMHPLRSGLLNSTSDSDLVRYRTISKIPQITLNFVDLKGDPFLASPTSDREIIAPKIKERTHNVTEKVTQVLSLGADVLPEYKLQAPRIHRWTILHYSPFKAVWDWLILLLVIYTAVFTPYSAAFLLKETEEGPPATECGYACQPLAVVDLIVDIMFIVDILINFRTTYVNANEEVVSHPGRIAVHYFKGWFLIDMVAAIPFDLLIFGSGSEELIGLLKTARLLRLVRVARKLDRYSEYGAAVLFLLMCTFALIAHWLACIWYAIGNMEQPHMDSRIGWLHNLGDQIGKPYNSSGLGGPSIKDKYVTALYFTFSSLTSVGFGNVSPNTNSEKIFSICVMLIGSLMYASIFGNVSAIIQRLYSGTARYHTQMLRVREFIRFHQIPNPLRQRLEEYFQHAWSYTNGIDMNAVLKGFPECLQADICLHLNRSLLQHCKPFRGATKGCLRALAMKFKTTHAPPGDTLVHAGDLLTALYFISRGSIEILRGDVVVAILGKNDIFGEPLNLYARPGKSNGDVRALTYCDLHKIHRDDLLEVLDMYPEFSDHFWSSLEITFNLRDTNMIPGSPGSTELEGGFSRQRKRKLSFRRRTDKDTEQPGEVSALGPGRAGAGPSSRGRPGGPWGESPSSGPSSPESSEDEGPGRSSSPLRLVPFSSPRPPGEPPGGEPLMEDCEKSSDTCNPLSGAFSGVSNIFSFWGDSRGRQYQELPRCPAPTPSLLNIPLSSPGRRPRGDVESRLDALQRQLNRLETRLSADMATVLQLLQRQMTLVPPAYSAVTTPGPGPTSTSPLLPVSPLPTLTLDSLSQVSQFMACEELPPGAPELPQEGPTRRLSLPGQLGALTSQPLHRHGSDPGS

Cytochrome P450 1A2 = biological target: T5, Cytochrome P450 1A2 (Homo sapiens, UniProt P05177); assay: Inhibition of human CYP1A2; type: ADME
T5 sequence (P05177 whole entry): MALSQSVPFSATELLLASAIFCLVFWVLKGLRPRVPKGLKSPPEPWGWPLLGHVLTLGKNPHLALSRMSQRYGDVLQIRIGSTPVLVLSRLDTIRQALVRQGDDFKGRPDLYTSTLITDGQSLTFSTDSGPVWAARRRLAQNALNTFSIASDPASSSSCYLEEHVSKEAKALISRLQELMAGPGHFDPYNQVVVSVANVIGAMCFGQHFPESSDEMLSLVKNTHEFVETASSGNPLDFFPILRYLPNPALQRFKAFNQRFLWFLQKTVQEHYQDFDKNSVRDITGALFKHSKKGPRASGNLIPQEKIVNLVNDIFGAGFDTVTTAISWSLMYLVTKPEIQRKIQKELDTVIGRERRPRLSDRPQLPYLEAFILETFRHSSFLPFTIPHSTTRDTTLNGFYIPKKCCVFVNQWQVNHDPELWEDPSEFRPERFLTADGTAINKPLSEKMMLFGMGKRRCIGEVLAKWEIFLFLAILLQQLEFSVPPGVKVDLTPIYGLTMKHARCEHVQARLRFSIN

Cytochrome P450 2C8 = biological target: T6, Cytochrome P450 2C8 (Homo sapiens, UniProt P10632); assay: Inhibition of human CYP2C8; type: ADME
T6 sequence (P10632 whole entry): T3 sequence (P10632 whole entry)

Cytochrome P450 2C9 = Cytochrome P450 2C9 (Homo sapiens, UniProt P11712); assay: Inhibition of human CYP2C9; type: ADME
Cytochrome P450 2C9, sequence (P11712 whole entry): as the sequence (P11712 whole entry) above

Cytochrome P450 2D6 = Cytochrome P450 2D6 (Homo sapiens, UniProt P10635); assay: Inhibition of human CYP2D6; type: ADME
Cytochrome P450 2D6, sequence (P10635 whole entry): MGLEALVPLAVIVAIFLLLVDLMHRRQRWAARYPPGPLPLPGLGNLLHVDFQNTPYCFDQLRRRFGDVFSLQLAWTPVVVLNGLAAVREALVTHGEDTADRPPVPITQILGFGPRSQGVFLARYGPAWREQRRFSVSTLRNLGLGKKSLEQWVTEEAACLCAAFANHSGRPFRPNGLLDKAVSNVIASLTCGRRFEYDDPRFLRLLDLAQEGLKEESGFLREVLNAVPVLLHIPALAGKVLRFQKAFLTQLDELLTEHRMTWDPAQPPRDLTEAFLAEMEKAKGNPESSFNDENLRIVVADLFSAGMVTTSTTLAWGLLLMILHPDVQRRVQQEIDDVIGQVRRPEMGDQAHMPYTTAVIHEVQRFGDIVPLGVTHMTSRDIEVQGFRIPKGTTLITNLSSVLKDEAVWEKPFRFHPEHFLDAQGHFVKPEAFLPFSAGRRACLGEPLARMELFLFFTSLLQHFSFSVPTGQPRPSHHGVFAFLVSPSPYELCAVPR

Cytochrome P450 3A4 = Cytochrome P450 3A4 (Homo sapiens, UniProt P08684); assay: Inhibition of human CYP3A4; type: ADME
Cytochrome P450 3A4, sequence (P08684 whole entry): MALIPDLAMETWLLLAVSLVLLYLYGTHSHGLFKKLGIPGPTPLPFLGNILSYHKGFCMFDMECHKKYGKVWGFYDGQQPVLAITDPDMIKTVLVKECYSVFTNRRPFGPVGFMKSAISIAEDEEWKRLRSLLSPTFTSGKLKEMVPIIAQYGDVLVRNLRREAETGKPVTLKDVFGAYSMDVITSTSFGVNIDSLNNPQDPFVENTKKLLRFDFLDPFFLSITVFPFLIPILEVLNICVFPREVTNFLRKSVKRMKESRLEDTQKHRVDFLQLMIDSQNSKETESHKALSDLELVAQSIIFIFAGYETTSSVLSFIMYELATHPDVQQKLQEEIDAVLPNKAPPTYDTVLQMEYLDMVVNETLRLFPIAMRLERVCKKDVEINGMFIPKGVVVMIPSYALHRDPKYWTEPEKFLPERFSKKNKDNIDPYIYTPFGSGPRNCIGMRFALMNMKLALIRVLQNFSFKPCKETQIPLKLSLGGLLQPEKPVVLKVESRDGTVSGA

Salmonella typhimurium = assay: Genotoxicity in Salmonella typhimurium by Amest test; type: toxicity, organism-based; conditions: salmonella enterica subsp. enterica serovar typhimurium
HepG2 = assay: Toxicity in human HepG2 cells up to 300 uM incubated for 72 hrs; type: cell-based; conditions: hepg2, 72 h
Procedure, shortened: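 HepG2 cells incubated with compound up to 300 µM for 72 hours.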

Compound	logD [1]	microsomal CLint [2]	Papp [3]	IC50 [4]	IC50 [5]	inhibition at 3 µM (CYP2C8)	inhibition at 3 µM (CYP2C9)	other results
COc1cccc(CC(=O)N2Cc3ccc(S(=O)(=O)NCCc4cccc(F)c4)cc3C2)c1	3.6	> 320 µL/min/mg	8 ×10⁻⁶ cm/s	31 µM	> 40 µM	29%	35%	–
COc1cccc(CC(=O)N2Cc3ccc(S(=O)(=O)Nc4cnn(-c5ccc(F)cc5)n4)cc3C2)c1	2.5	13 µL/min/mg	6 ×10⁻⁶ cm/s	–	–	62%	95%	–

Further lines, with some results ahead:

logD [1]	microsomal CLint [2]	Papp [3]	IC50 [4]	IC50 [5]	inhibition at 3 µM (CYP2C8)	inhibition at 3 µM (CYP2C9)	Compound	other results
0.2	< 8 µL/min/mg	1 ×10⁻⁶ cm/s	–	–	–	–	COc1cccc(CC(=O)N2Cc3ccc(S(=O)(=O)Nc4cnn(C)n4)cc3C2)c1	–
0.2	< 8 µL/min/mg	3 ×10⁻⁶ cm/s	–	–	–	–	COc1cccc(CC(=O)N2Cc3ccc(S(=O)(=O)Nc4cnn(C5COC5)n4)cc3C2)c1	–
1.7	22 µL/min/mg	12 ×10⁻⁶ cm/s	> 50 µM	> 100 µM	–	–	COc1cccc(CC(=O)N2Cc3ccc(S(=O)(=O)Nc4cnn(C5CCC5)n4)cc3C2)c1	clearance [6]: 1.4 mL/min/kg; Vd [7]: 0.17 L/kg; half-life [8]: 1.4 h; bioavailability [9]: 74%; Cmax [10]: 9300 ng/mL; AUC(0-t) [11]: 27000 ng·h/mL; inhibition (Mus musculus [12]): inactive; Activity (Mus musculus [13]): inactive; inhibition (Mus musculus [14]): Active; Activity [15]: Non-toxic; Activity (Mus musculus [16]): inactive; IC50 [17]: 4 µM; inhibition (INH) [18]: Not Active; inhibition (INH) (Cytochrome P450 1A2): Not Active; inhibition (INH) (Cytochrome P450 2C8): Not Active; inhibition (INH) (Cytochrome P450 2C9): Not Active; inhibition (INH) (Cytochrome P450 2D6): Not Active; inhibition (INH) (Cytochrome P450 3A4): Not Active; Activity (Salmonella typhimurium): Non-toxic; Activity (HepG2): Non-toxic
